In brackets after ≈: the same amount, converted by molar mass. Starred links: 1 amine or outer side, 2 acyl side, 3 side chain; linkers in the order of their positions; H or OH if unused. Positions of bridges follow the written chain, without caps; N, C: chain ends. Non-standard residues stand in square brackets, D forms with d. Residues, ends and D or L forms follow the SMILES beside them. TATA = O=C(CC[*:1])N1CN(C(=O)CC[*:2])CN(C(=O)CC[*:3])C1; tBuAla = CC(C)(C)C[C@H](N)C(=O)O; Nle = CCCC[C@H](N)C(=O)O
Tests used:
Nectin-4 = test: Cross-species binding of the Nectin-4 Bicycle; parameters: species or system mouse, rat, monkey, and human
CD137 = test: Cross-species binding of the CD137 Bicycle; parameters: species or system human and monkey
[1] = test system: human PBMCs cocultured with HT1376; test: PBMC/HT1376 coculture cytokine secretion assay; assay type: cell-based; details: anti-CD3 stimulated PBMCs with HT1376
Procedure, shortened: (§1)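 Frozen healthy-donor human PBMCs were thawed, washed in PBS with benzonase and resuspended in RPMI with 10% heat-inactivated FBS, HEPES and glutamine. PBMCs (1 × 10^6/mL) were plated with tumor cells (1 × 10^5/mL) at 10:1, stimulated with soluble anti-CD3 OKT3 (100 ng/mL), and given diluted test compound. Incubation was 2 days at 37 °C, 5% CO2. Supernatant IFNγ and IL-2 were measured by Luminex; four-parameter fit, n = 3.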

[2] = Pharmacokinetics in Sprague-Dawley rats; details: rat, in vivo, iv, 2 mg/kg, SD rats, 2 mg/kg IV bolus; for clearance: CL (mL/min/kg); for half-life: t½ (h), terminal half-life
CT26-Nectin-4 tumors = test: CT26-Nectin-4 syngeneic tumor model; assay type: in vivo, Balb/c mice; details: 1 and 5 mg/kg QD IP
[3] = test system: human PBMCs cocultured with MC38-Nectin-4; test: PBMC/MC38-Nectin-4 coculture cytokine secretion assay; assay type: cell-based; details: anti-CD3 stimulated; IFNγ after 48 h
Procedure, shortened: as §1

MC38-Nectin-4 tumors = test: CIVO intratumoral microdosing pharmacodynamics; assay type: in vivo, huCD137 C57Bl/6 mice; details: 1.85 μM microdose, 24 h, IHC; compared to vehicle or MMAE injection sites
Procedure, shortened: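 C57BL/6J-hCD137 mice bearing subcutaneous MC38-Nectin-4 tumors (around 860 mm3; three mice) were anesthetized and microdosed transcutaneously with the CIVO device. Each 2 μL injection held vehicle (25 mM histidine, 10% sucrose pH 7), 120 μM MMAE or 1.85 μM test compound, plus fluorescent tracking microspheres. Tumors were taken 24 h later, formalin-fixed, paraffin-embedded and stained by fluorescent IHC for CD8, GzB and DAPI. CD8+/GzB+ cells were normalized to total CD8+ cells; one-way ANOVA with Dunnett's post-test.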

Thermodynamic solubility = assay type: physicochemical; details: pH 7.4

| SMILES | secretion of proinflammatory cytokines IFNγ and IL-2 [1] | clearance [2] [mL/min/kg] | half-life [2] [h] | other results |
| --- | --- | --- | --- | --- |
| CSCC[C@@H]1NC(=O)[C@@H]2CSCCC(=O)N3CN(CN(C3)C(=O)CCSC[C@H](N)C(=O)N3CCC[C@H]3C(=O)N[C@@H](Cc3cccc4ccccc34)C(=O)N[C@H](CC(=O)O)C(=O)N2)C(=O)CCSC[C@@H](C(N)=O)NC(=O)[C@H](Cc2c[nH]c3ccccc23)NC(=O)[C@@H]2C[C@@H](O)CN2C(=O)[C@@H]2CCCN2C(=O)[C@H]([C@@H](C)O)NC(=O)[C@H](CO)NC(=O)[C@H](Cc2c[nH]c3ccccc23)NC(=O)[C@H](CC(=O)O)NC(=O)[C@H](CCCCNC(=N)N)NC1=O [BCY8116] | – | – | – | species cross-reactivity of binding to Nectin-4 (Nectin-4): binds to mouse, rat, monkey, and human Nectin-4 |
| CCCC[C@@H]1NC(=O)[C@H](Cc2ccc(O)cc2)NC(=O)[C@@H]2CCCN2C(=O)[C@H](CC(=O)O)NC(=O)[C@H](C)NC(=O)[C@H](Cc2ccccc2)NC(=O)[C@@H]2CSCCC(=O)N3CN(CN(C3)C(=O)CCSC[C@@H](C(=O)N[C@@H](C)C(N)=O)NC1=O)C(=O)CCSC[C@H](NC(C)=O)C(=O)N[C@@H](CC(C)(C)C)C(=O)N1CCC[C@H]1C(=O)N[C@@H](CCC(=O)O)C(=O)N[C@H](CCCCN)C(=O)N1CCC[C@H]1C(=O)N[C@@H](Cc1ccc(O)cc1)C(=O)N2 [BCY8928] (Ac-C[tBuAla]PE[dK]PYCFADPY[Nle]CA-NH2; linker 1-8-15 via TATA) | – | – | – | species cross-reactivity of binding to CD137 (CD137): binds only to human and monkey CD137 |
| CCCC[C@@H]1NC(=O)[C@H](Cc2ccc(O)cc2)NC(=O)[C@@H]2CCCN2C(=O)[C@H](CC(=O)O)NC(=O)[C@H](C)NC(=O)[C@H](Cc2ccccc2)NC(=O)[C@@H]2CSCCC(=O)N3CN(CN(C3)C(=O)CCSC[C@@H](C(=O)N[C@@H](C)C(N)=O)NC1=O)C(=O)CCSC[C@H](NC(C)=O)C(=O)N[C@@H](CC(C)(C)C)C(=O)N1CCC[C@H]1C(=O)N[C@@H](CCC(=O)O)C(=O)N[C@H](CCCCNC(=O)CCc1cn(CCOCCOCCOCCOCCOCCC(=O)N[C@H]3CSCCC(=O)N4CN5CN(C4)C(=O)CCSC[C@H](NC(=O)[C@@H](CC(=O)O)NC(=O)[C@H](Cc4cccc6ccccc46)NC(=O)[C@@H]4CCCN4C3=O)C(=O)N[C@@H](CCSC)C(=O)N[C@@H](CCCCNC(=N)N)C(=O)N[C@@H](CC(=O)O)C(=O)N[C@@H](Cc3c[nH]c4ccccc34)C(=O)N[C@@H](CO)C(=O)N[C@@H]([C@@H](C)O)C(=O)N3CCC[C@H]3C(=O)N3C[C@H](O)C[C@H]3C(=O)N[C@@H](Cc3c[nH]c4ccccc34)C(=O)N[C@H](C(N)=O)CSCCC5=O)nn1)C(=O)N1CCC[C@H]1C(=O)N[C@@H](Cc1ccc(O)cc1)C(=O)N2 [BCY10572] | dose-dependent increase | 18 | – | antitumor activity (CT26-Nectin-4 tumors; huCD137-Balb/c mice): Potent antitumor activity; antitumor activity (CT26-Nectin-4 tumors; wt Balb/c mice): no BCY10572 antitumor activity |
| CCCC[C@@H]1NC(=O)[C@H](Cc2ccc(O)cc2)NC(=O)[C@@H]2CCCN2C(=O)[C@H](CC(=O)O)NC(=O)[C@H](C)NC(=O)[C@H](Cc2ccccc2)NC(=O)[C@@H]2CSCCC(=O)N3CN(CN(C3)C(=O)CCSC[C@@H](C(=O)N[C@@H](C)C(N)=O)NC1=O)C(=O)CCSC[C@H](NC(=O)[C@H](C)NC(C)=O)C(=O)N[C@@H]([C@@H](C)CC)C(=O)N[C@@H](CCC(=O)O)C(=O)N[C@@H](CCC(=O)O)C(=O)N[C@H](CCCCNC(=O)CCc1cn(CCOCCOCCOCCN(CCOCCOCCOCCC(=O)N[C@H]3CSCCC(=O)N4CN5CN(C4)C(=O)CCSC[C@H](NC(=O)[C@@H](CC(=O)O)NC(=O)[C@H](Cc4cccc6ccccc46)NC(=O)[C@@H]4CCCN4C3=O)C(=O)N[C@@H](CCSC)C(=O)N[C@@H](CCCCNC(=N)N)C(=O)N[C@@H](CC(=O)O)C(=O)N[C@@H](Cc3c[nH]c4ccccc34)C(=O)N[C@@H](CO)C(=O)N[C@@H]([C@@H](C)O)C(=O)N3CCC[C@H]3C(=O)N3C[C@H](O)C[C@H]3C(=O)N[C@@H](Cc3c[nH]c4ccccc34)C(=O)N[C@H](C(N)=O)CSCCC5=O)CCOCCOCCOCCn3cc(CCC(=O)NCCCC[C@H]4NC(=O)[C@H](CCC(=O)O)NC(=O)[C@H](CCC(=O)O)NC(=O)[C@H]([C@@H](C)CC)NC(=O)[C@@H](NC(=O)[C@H](C)NC(C)=O)CSCCC(=O)N5CN6CN(C5)C(=O)CCSC[C@H](NC(=O)[C@H](Cc5ccc(O)cc5)NC(=O)[C@H](CCC(N)=O)NC4=O)C(=O)N[C@@H](Cc4ccccc4)C(=O)N[C@@H](C)C(=O)N[C@@H](CC(=O)O)C(=O)N4CCC[C@H]4C(=O)N[C@@H](Cc4ccc(O)cc4)C(=O)N[C@@H](CCCC)C(=O)N[C@H](C(=O)N[C@@H](C)C(N)=O)CSCCC6=O)nn3)nn1)C(=O)N[C@@H](CCC(N)=O)C(=O)N[C@@H](Cc1ccc(O)cc1)C(=O)N2 [BCY11864] | dose-dependent increase | – | 0.95 | functional activity in PBMCs cocultured with MC38-Nectin-4 [3]: functionally active; proportion of CD8+/GzB+ double positive cells of total CD8+ cells (MC38-Nectin-4 tumors): increase |
| CCCC[C@@H]1NC(=O)[C@H](Cc2ccc(O)cc2)NC(=O)[C@@H]2CCCN2C(=O)[C@H](CC(=O)O)NC(=O)[C@H](C)NC(=O)[C@H](Cc2ccccc2)NC(=O)[C@@H]2CSCCC(=O)N3CN(CN(C3)C(=O)CCSC[C@@H](C(N)=O)NC1=O)C(=O)CCSCCC(=O)N[C@@H](CC(C)(C)C)C(=O)N1CCC[C@H]1C(=O)N[C@@H](CCC(=O)O)C(=O)N[C@H](CCCCNC(=O)CCc1cn(CCOCCOCCOCCN(CCOCCOCCOCCC(=O)N[C@H]3CSCCC(=O)N4CN5CN(C4)C(=O)CCSC[C@H](NC(=O)[C@@H](CC(=O)O)NC(=O)[C@H](Cc4cccc6ccccc46)NC(=O)[C@@H]4CCCN4C3=O)C(=O)N[C@@H](CCSC)C(=O)N[C@@H](CCCCNC(=N)N)C(=O)N[C@@H](CC(=O)O)C(=O)N[C@@H](Cc3c[nH]c4ccccc34)C(=O)N[C@@H](CO)C(=O)N[C@@H]([C@@H](C)O)C(=O)N3CCC[C@H]3C(=O)N3C[C@H](O)C[C@H]3C(=O)N[C@@H](Cc3c[nH]c4ccccc34)C(=O)N[C@H](C(N)=O)CSCCC5=O)CCOCCOCCOCCn3cc(CCC(=O)NCCCC[C@H]4NC(=O)[C@H](CCC(=O)O)NC(=O)[C@@H]5CCCN5C(=O)[C@H](CC(C)(C)C)NC(=O)CCSCCC(=O)N5CN6CN(C5)C(=O)CCSC[C@H](NC(=O)[C@H](Cc5ccc(O)cc5)NC(=O)[C@@H]5CCCN5C4=O)C(=O)N[C@@H](Cc4ccccc4)C(=O)N[C@@H](C)C(=O)N[C@@H](CC(=O)O)C(=O)N4CCC[C@H]4C(=O)N[C@@H](Cc4ccc(O)cc4)C(=O)N[C@@H](CCCC)C(=O)N[C@H](C(N)=O)CSCCC6=O)nn3)nn1)C(=O)N1CCC[C@H]1C(=O)N[C@@H](Cc1ccc(O)cc1)C(=O)N2 [BCY12587] | dose-dependent increase | 4.5 | 17 | solubility thermodynamic (Thermodynamic solubility): 3100 µg/mL (≈ 446 µM) |

— article PMC9340768 (Journal of Medicinal Chemistry, 2022)
